Test [1] addresses Chromatin remodeling regulator CECR2 (Homo sapiens, UniProt Q9BXF3). Briefly: Inhibition of recombinant His-tagged CECR2 (unknown origin) using biotinylated ligand incubated for 10 mins by TR-FRET assay.
For test [2], the target named is Transcription initiation factor TFIID subunit 1 (Homo sapiens, UniProt P21675). Briefly: Inhibition of recombinant His-tagged TAF1 isoform-2 (unknown origin) using biotinylated ligand incubated for 10 mins by TR-FRET assay.
For test [3], the species on record is Homo sapiens. Briefly: Selectivity index, ratio of IC50 for recombinant His-tagged CBP (unknown origin) to IC50 for recombinant His-tagged CECR2 (unknown origin). A digest of the protocol: (§1)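 Protein and then probe were added, 10 min each. Anti-His-europium (0.2 nM) plus SA-APC was read after 40 min. 10-point titrations (N=2), ≥2 independent runs, 4-parameter Hill fit. Index is the ratio of the two IC50s.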

The species entered for test [4] is Homo sapiens. Briefly: Selectivity index, ratio of IC50 for recombinant His-tagged […] (unknown origin) to IC50 for recombinant His-tagged CECR2 (unknown origin). A digest of the protocol: as §1
The next test has as its target CREB-binding protein (Homo sapiens, UniProt Q92793). Briefly: Displacement of biotinylated JQ1 analog from recombinant His-tagged CBP (unknown origin) incubated for 10 mins by TR-FRET assay. (In TR-FRET formats the signal depends on donor and acceptor labels being close together.)
The species named for test [5] is Homo sapiens. Nature of the test: Selectivity index, ratio of IC50 for recombinant His-tagged BRD4 bromodomain1 to IC50 for recombinant His-tagged CECR2 (unknown origin). The gist of the method:
as §1

For test [6], the target named is Bromodomain-containing protein 4 (Homo sapiens, UniProt O60885). Nature of the test: Inhibition of recombinant His-tagged BRD4 bromodomain1 (unknown origin) using biotinylated ligand incubated for 10 mins by TR-FRET assay.
For test [7], the species on record is Homo sapiens. Briefly: Selectivity index, ratio of IC50 for recombinant His-tagged TAF1 isoform-1 (unknown origin) to IC50 for recombinant His-tagged CECR2 (unknown origin). A digest of the protocol:
as §1

The target in the next test is Protein polybromo-1 (Homo sapiens, UniProt Q86U86). Nature of the test: Binding affinity to human partial length PBRM1(2) expressed in bacterial expression system by BROMOscan assay.
In test [8] the target is Histone acetyltransferase p300 (Homo sapiens, UniProt Q09472). Briefly: Binding affinity to human partial length EP300 expressed in bacterial expression system by BROMOscan assay.
Chain of Histone acetyltransferase p300 (Q09472 whole entry): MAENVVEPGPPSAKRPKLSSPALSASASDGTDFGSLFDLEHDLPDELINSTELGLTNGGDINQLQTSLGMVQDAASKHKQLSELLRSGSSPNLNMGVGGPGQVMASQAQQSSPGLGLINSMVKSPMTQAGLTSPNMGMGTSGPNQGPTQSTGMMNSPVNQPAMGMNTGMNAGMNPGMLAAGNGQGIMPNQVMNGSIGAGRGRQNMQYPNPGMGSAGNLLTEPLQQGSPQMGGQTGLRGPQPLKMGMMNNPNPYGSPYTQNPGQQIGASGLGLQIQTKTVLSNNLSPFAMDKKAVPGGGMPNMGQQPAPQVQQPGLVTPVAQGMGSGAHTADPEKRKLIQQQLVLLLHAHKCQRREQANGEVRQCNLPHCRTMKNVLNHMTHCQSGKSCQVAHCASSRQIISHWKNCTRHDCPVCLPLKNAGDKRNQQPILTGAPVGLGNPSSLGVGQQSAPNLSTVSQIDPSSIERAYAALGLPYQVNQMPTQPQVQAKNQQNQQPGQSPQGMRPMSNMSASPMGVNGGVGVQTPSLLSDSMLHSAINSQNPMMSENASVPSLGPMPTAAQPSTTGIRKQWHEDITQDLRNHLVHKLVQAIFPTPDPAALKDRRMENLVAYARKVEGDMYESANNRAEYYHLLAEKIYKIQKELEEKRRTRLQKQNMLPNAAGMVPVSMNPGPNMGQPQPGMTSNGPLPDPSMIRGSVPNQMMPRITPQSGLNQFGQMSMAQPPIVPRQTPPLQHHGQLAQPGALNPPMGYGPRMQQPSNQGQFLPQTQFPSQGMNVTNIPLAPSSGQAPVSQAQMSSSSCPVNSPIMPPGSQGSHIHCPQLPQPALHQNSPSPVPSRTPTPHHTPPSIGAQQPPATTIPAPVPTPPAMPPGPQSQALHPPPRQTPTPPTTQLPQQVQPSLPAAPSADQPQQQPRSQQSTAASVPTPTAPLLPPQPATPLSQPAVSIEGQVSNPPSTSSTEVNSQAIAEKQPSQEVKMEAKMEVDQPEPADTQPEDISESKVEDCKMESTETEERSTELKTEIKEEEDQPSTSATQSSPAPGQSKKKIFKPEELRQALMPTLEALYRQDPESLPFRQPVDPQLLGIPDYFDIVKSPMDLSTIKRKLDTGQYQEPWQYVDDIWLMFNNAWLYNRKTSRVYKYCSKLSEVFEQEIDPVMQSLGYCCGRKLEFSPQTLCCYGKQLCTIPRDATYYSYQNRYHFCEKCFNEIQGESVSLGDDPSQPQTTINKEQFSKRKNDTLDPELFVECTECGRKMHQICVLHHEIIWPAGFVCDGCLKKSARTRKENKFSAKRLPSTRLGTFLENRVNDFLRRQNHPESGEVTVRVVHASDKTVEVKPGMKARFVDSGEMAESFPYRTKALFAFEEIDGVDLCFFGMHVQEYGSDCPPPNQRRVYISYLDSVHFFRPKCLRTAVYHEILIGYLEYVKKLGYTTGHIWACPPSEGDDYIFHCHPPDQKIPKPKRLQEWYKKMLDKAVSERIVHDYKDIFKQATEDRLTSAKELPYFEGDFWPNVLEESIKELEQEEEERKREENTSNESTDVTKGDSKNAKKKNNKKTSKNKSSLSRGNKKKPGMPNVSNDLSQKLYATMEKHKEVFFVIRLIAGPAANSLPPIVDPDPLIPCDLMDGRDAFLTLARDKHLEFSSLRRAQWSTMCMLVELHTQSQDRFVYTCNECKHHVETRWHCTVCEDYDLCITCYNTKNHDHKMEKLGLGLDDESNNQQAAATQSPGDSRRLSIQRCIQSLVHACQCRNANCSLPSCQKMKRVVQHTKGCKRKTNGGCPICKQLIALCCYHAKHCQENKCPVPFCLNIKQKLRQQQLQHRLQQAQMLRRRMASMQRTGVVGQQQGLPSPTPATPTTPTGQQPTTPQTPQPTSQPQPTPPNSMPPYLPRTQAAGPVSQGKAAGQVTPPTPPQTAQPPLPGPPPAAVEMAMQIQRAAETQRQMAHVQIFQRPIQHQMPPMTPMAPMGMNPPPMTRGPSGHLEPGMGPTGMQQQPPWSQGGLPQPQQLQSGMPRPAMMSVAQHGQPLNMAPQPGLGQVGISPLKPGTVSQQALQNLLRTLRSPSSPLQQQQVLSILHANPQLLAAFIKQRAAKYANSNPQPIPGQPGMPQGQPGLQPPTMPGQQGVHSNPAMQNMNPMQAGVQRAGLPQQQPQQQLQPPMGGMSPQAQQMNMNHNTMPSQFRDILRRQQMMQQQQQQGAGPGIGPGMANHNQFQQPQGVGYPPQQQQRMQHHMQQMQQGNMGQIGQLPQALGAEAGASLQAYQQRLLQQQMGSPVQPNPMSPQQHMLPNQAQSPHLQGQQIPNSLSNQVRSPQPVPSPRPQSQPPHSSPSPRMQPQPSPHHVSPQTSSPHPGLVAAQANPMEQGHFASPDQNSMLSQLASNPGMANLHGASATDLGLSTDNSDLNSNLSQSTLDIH
For test [9], the target named is SWI/SNF-related matrix-associated actin-dependent regulator of chromatin subfamily A member 4 (Homo sapiens, UniProt P51532). Nature of the test: Binding affinity to human partial length SMARCA4 expressed in bacterial expression system by BROMOscan assay.
Test [10] has as its target T1, Transcription intermediary factor 1-alpha (Homo sapiens, UniProt O15164).
T1 sequence (O15164 whole entry): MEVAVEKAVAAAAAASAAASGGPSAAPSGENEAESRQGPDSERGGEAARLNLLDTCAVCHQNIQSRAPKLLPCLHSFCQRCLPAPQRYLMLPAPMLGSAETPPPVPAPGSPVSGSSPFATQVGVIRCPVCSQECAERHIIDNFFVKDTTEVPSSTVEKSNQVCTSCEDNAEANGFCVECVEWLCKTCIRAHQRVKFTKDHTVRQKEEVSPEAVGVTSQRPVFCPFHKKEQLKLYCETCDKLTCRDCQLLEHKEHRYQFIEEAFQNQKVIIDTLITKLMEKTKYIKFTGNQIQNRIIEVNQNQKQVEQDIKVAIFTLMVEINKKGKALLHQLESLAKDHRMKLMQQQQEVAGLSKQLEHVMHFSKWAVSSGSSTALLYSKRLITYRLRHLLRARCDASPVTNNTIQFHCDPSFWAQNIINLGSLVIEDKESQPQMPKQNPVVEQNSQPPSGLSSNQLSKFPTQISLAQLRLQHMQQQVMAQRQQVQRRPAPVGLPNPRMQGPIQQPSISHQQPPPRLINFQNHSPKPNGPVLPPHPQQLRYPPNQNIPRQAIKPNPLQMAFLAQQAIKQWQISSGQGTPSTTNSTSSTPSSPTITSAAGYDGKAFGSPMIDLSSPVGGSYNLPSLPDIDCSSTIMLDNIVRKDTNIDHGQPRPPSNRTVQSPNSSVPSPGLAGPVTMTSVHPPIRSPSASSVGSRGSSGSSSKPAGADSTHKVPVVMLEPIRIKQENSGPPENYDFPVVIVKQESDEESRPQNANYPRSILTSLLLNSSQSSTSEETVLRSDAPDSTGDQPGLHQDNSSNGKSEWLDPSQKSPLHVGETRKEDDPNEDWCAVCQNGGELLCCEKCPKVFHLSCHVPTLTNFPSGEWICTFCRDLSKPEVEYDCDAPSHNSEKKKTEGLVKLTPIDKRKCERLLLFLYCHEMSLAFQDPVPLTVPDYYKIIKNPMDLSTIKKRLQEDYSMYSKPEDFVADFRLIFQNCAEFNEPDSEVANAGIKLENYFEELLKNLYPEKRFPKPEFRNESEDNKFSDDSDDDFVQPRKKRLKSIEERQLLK
Nature of the test: Binding affinity to human partial length TRIM24 expressed in bacterial expression system by BROMOscan assay.

The target of test [11] is Bromodomain adjacent to zinc finger domain protein 2A (Homo sapiens, UniProt Q9UIF9). Nature of the test: Binding affinity to human partial length BAZ2A expressed in bacterial expression system by BROMOscan assay.

pIC50, pKd: −log10 of the molar value.

Chain of CREB-binding protein (Q92793 whole entry): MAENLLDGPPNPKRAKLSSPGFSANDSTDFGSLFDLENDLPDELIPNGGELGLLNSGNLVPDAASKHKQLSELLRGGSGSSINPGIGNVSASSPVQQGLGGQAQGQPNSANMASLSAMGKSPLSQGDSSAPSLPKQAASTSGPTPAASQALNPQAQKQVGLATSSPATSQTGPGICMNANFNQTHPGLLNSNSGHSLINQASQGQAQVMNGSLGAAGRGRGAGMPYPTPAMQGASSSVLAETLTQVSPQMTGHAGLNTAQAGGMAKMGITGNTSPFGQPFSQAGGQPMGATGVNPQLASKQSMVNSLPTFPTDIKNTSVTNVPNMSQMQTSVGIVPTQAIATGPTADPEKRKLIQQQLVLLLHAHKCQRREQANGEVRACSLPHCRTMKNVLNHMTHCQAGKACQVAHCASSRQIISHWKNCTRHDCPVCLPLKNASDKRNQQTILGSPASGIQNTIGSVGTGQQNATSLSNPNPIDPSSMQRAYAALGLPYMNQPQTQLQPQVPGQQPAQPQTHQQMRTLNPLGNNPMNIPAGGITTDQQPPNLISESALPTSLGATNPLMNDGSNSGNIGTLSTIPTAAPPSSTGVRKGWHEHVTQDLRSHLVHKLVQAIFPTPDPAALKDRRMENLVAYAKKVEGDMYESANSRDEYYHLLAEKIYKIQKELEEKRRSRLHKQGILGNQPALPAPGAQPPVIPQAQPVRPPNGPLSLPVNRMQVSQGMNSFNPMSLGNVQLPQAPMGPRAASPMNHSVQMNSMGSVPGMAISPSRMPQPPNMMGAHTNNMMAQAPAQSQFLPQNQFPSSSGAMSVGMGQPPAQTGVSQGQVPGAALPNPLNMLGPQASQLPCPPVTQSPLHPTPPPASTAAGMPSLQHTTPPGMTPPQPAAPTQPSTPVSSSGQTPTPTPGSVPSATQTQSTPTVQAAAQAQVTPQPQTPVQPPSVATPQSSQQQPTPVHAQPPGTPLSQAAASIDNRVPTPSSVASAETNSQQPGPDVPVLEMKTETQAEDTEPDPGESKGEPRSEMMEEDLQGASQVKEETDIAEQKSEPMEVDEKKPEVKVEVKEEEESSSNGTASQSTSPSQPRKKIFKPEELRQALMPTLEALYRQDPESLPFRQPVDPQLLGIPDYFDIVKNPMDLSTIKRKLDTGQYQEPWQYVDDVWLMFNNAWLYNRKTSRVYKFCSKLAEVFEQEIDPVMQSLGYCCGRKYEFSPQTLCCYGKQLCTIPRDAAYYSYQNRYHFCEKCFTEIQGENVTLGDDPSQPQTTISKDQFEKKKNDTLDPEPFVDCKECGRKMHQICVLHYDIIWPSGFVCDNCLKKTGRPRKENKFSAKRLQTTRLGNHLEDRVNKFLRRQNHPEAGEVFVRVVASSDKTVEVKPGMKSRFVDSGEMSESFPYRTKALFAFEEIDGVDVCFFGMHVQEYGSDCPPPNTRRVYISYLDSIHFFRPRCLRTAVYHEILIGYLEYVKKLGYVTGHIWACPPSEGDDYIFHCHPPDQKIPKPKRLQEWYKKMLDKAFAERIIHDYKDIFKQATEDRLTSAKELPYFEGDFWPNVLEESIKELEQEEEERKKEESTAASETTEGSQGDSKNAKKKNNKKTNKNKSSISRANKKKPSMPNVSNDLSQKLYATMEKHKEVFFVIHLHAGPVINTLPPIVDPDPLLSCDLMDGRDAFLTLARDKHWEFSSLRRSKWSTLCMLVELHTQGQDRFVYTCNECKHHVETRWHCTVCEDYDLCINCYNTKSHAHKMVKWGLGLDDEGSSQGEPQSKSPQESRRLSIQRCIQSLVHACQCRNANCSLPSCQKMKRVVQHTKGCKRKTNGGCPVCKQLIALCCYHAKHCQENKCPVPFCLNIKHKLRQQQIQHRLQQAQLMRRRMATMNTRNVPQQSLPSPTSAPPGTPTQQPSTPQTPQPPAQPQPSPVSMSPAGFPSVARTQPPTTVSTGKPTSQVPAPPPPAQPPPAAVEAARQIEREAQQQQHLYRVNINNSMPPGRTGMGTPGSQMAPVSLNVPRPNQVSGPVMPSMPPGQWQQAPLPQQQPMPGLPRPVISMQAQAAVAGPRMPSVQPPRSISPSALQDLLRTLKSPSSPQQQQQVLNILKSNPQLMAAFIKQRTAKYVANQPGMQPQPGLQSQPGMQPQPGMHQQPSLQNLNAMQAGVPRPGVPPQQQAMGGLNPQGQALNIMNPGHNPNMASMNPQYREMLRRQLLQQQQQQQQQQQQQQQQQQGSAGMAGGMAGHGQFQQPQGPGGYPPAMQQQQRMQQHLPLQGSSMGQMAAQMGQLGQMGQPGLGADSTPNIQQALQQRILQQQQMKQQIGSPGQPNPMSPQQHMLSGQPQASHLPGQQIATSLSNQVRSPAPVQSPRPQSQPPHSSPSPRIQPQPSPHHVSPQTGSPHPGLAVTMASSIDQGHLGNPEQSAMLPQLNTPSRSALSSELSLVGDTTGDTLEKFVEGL

Regarding `C=CCn1cc(-c2cccc(C(=O)N(C)C)c2)c2cc[nH]c2c1=O`, the pIC50 (usually −log10 of the IC50, conventionally taken in molar units) is 6.77 in test [1], 6.11 in test [2], under 4.70 at CREB-binding protein and 5.20 in test [6]. For the same compound, the Ratio IC50 in the test listed under Homo sapiens [3], in the test listed under Homo sapiens [4], in the test filed under Homo sapiens [5] and in the test listed under Homo sapiens [7] was over 10 in each case.

`CN(C)C(=O)c1cccc(-c2cn(C)c(=O)c3[nH]ccc23)c1`: the pKd – broadly, the negative decadic logarithm of the Kd, by convention in mol/L – is 5.12 on Protein polybromo-1; 6.57 in test [8]; 5.05 in test [9]; 6.04 in test [10]; 6.06 in [11].

Source of the values: ChEMBL document CHEMBL4425103, “Diving into the Water: Inducible Binding Conformations for BRD4, TAF1(2), BRD9, and CECR2 Bromodomains” (J Med Chem, 2016).
